Experimental data reported in ChEMBL document CHEMBL1126882, “Orally active central dopamine and serotonin receptor ligands: 5-, 6-, 7-, and 8-[[trifluoromethyl)sulfonyl]oxy]-2-(di-n-propylamino)tetralins and the formation of active metabolites in vivo” (J Med Chem, 1993).
Active and inactive are the calls of the source. The rule behind the calls is not given here.

How the values were obtained:
Rattus norvegicus [1] = experiment: Effective dose for half-maximal decrease in the accumulation of 5-hydroxytryptophan (5-HTP) in reserpinized rat brain striatal area by sc administration; Inactive; type: functional, organism-based
Procedure, shortened: (§1)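 Male Sprague-Dawley rats (200-300 g) got reserpine 5 mg/kg sc 18 h before. The test drug (saline) was given sc or po (po rats fasted 18 h), with NSD 1015, 30 min before decapitation. DOPA and 5-HTP in limbic, striatal and hemispheral tissue were measured by HPLC-ED. ED50 (half-maximal decrease) was taken from 4-6-dose curves, with deviation estimated graphically from SEM.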

[2] = Effective dose for half-maximal decrease in the accumulation of 5-hydroxytryptophan (5-HTP) in reserpinized rat brain hemispheral area by po administration; type: functional; procedure, shortened: as §1
Rattus norvegicus [3] = experiment: Effective dose for half-maximal decrease in the accumulation of 5-hydroxytryptophan (5-HTP) in reserpinized rat brain hemispheral area by sc administration; Inactive; type: functional, organism-based; procedure, shortened: as §1
[4] = Effective dose for half-maximal decrease in the accumulation of 5-hydroxytryptophan (5-HTP) in reserpinized rat brain limbic area by po administration; type: functional; procedure, shortened: as §1
Rattus norvegicus [5] = experiment: Effective dose for half-maximal decrease in the accumulation of 5-hydroxytryptophan (5-HTP) in reserpinized rat brain limbic area by sc administration; Inactive; type: functional, organism-based; procedure, shortened: as §1
[6] = Effective dose for half-maximal decrease in the accumulation of 5-hydroxytryptophan (5-HTP) in reserpinized rat brain striatal area by po administration; type: functional; procedure, shortened: as §1
[7] = target: T1, 5-hydroxytryptamine receptor 1A (Rattus norvegicus, UniProt P19327); experiment: Binding affinity against 5-hydroxytryptamine 1A receptor in homogenated rat brain tissue, using by [3H]8-OH-DPAT as radioligand; type: tissue-based
T1 sequence (P19327 whole entry): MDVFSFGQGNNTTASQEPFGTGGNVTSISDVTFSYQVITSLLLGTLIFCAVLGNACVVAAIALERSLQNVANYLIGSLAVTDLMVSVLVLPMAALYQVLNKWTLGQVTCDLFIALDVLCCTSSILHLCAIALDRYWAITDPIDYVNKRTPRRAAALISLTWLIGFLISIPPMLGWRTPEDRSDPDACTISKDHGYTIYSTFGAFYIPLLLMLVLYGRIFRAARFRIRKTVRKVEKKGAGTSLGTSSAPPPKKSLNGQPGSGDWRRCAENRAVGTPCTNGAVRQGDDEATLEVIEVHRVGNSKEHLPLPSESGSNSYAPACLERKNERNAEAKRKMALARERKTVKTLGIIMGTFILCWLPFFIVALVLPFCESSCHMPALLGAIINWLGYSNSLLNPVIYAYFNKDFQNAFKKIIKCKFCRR
Procedure, shortened: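 Rat brain homogenate was washed and preincubated in 50 mM Tris (pH 8.0) containing NaCl, CaCl2 and MgCl2, plus 10 μM pargyline. Nonspecific binding was defined with 10 μM 5-HT. Six drug concentrations (10⁻⁴-10⁻⁹ M) were tested, triplicate or single run. IC50 came from a semilog plot with linear regression.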

[8] = target: T2, Dopamine receptor (Rattus norvegicus) (UniProt P25115+P19020+P30729+P18901+P61169); experiment: Effective dose for half-maximal decrease in the accumulation of DOPA in reserpinized rat brain limbic area by po administration; type: functional, organism-based; procedure, shortened: as §1
[9] = target: T2, Dopamine receptor (Rattus norvegicus); experiment: Effective dose for half-maximal decrease in the accumulation of DOPA in reserpinized rat brain limbic area by sc administration; type: functional, organism-based; procedure, shortened: as §1
[10] = target: T2, Dopamine receptor (Rattus norvegicus); experiment: Effective dose for half-maximal decrease in the accumulation of DOPA in reserpinized rat brain striatal area by po administration; type: functional, organism-based; procedure, shortened: as §1
[11] = target: T2, Dopamine receptor (Rattus norvegicus); experiment: Effective dose for half-maximal decrease in the accumulation of DOPA in reserpinized rat brain striatal area by sc administration; type: functional, organism-based; procedure, shortened: as §1
[12] = target: T2, Dopamine receptor (Rattus norvegicus); experiment: Effective dose for half-maximal decrease in the accumulation of DOPA in reserpinized rat brain hemispheral area by po administration; type: functional, organism-based; procedure, shortened: as §1
[13] = target: T2, Dopamine receptor (Rattus norvegicus); experiment: Effective dose for half-maximal decrease in the accumulation of DOPA in reserpinized rat brain hemispheral area by sc administration; Inactive; type: functional, organism-based; procedure, shortened: as §1
D(2) dopamine receptor [14] = target: T3, D(2) dopamine receptor (Rattus norvegicus, UniProt P61169); experiment: Binding affinity against dopamine receptor D2 in rat brain tissue using [3H]spiperone; type: tissue-based
T3 sequence (P61169 whole entry): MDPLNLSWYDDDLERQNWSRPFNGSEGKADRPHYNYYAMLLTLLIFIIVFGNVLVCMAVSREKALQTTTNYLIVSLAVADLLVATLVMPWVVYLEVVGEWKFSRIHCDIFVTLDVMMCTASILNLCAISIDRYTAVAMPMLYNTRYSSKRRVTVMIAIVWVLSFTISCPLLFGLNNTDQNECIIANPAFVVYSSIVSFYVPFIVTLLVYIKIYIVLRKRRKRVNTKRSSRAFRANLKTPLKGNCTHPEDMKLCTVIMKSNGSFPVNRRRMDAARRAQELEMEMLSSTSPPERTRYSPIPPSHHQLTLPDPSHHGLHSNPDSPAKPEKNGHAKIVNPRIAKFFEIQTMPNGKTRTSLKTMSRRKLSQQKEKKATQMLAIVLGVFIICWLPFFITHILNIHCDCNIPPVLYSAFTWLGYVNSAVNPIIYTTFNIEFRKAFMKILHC
Procedure, shortened: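 Rat striatal membranes were prepared in 50 mM potassium phosphate (pH 7.4). They were incubated with 0.5 nM [3H]spiperone (3 mg original tissue) for 10 min at 37 °C. Specific binding was defined with 10 μM 6,7-ADTN. Six drug concentrations (10⁻⁴-10⁻⁹ M) were tested, in triplicate or in a single experiment.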

Rattus norvegicus [15] = experiment: Effective dose for half-maximal decrease in the accumulation of 5-hydroxytryptophan (5-HTP) in reserpinized rat brain striatal area by sc administration; partial response at the highest dose tested; type: functional, organism-based; procedure, shortened: as §1
Rattus norvegicus [16] = experiment: Effective dose for half-maximal decrease in the accumulation of 5-hydroxytryptophan (5-HTP) in reserpinized rat brain limbic area by sc administration; partial response at the highest dose tested; type: functional, organism-based; procedure, shortened: as §1
[17] = target: T2, Dopamine receptor (Rattus norvegicus); experiment: Effective dose for half-maximal decrease in the accumulation of DOPA in reserpinized rat brain limbic area by sc administration; partial response at the highest dose tested; type: functional, organism-based; procedure, shortened: as §1
[18] = target: T2, Dopamine receptor (Rattus norvegicus); experiment: Effective dose for half-maximal decrease in the accumulation of DOPA in reserpinized rat brain striatal area by sc administration; partial response at the highest dose tested; type: functional, organism-based; procedure, shortened: as §1
[19] = Effective dose for half-maximal decrease in the accumulation of 5-hydroxytryptophan (5-HTP) in reserpinized rat brain striatal area by sc administration; type: functional; procedure, shortened: as §1
[20] = Effective dose for half-maximal decrease in the accumulation of 5-hydroxytryptophan (5-HTP) in reserpinized rat brain hemispheral area by sc administration; type: functional; procedure, shortened: as §1
[21] = Effective dose for half-maximal decrease in the accumulation of 5-hydroxytryptophan (5-HTP) in reserpinized rat brain limbic area by sc administration; type: functional; procedure, shortened: as §1
[22] = target: T2, Dopamine receptor (Rattus norvegicus); experiment: Effective dose for half-maximal decrease in the accumulation of DOPA in reserpinized rat brain hemispheral area by sc administration; partial response at the highest dose tested; type: functional, organism-based; procedure, shortened: as §1
Rattus norvegicus [23] = organism: Rattus norvegicus; experiment: 5-HT behavioral syndrome was determined by observing flat body posture and forepaw threading in rat.++ indicates […] intensity of behavioral effect; type: functional, organism-based
Procedure, shortened: (§2)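 Male Sprague-Dawley rats (200-300 g) given reserpine 5 mg/kg sc in the neck 18 h before testing. The test compound, in 0.9% saline, was given sc in the neck (n = 4-5). Rats were placed singly in photocell motility meters right after dosing. Counts were recorded over 30 min, alongside gross behavioural observation of 5-HT and DA signs. Statistics: ANOVA with Fischer's PLSD versus reserpine controls.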

Rattus norvegicus [24] = experiment: post-synaptic agonistic effects by increase in locomotor activity at the dose of 50 umol/kg, sc in reserpinized rat (p<0.005); type: functional
Rattus norvegicus [25] = experiment: Effective dose for half-maximal decrease in the accumulation of 5-hydroxytryptophan (5-HTP) in reserpinized rat brain striatal area by po administration; Partial response at the highest dose tested; type: functional, organism-based; procedure, shortened: as §1
Rattus norvegicus [26] = experiment: Effective dose for half-maximal decrease in the accumulation of 5-hydroxytryptophan (5-HTP) in reserpinized rat brain striatal area by sc administration; Partial response at the highest dose tested; type: functional, organism-based; procedure, shortened: as §1
Rattus norvegicus [27] = experiment: Effective dose for half-maximal decrease in the accumulation of 5-hydroxytryptophan (5-HTP) in reserpinized rat brain hemispheral area by sc administration; Partial response at the highest dose tested; type: functional, organism-based; procedure, shortened: as §1
[28] = Half-lives were estimated from the elimination phase of the blood conc-time curve after oral administration; type: ADME, organism-based; settings: whole blood
Procedure, shortened: (§3)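 Male Sprague-Dawley rats (300 g) with arterial catheters were dosed 24 h after surgery. Doses: 40 μmol/kg po by gavage and 5 μmol/kg iv, or 20 po and 1 iv. Po rats were fasted 18 h. Blood was sampled from 5 min to 12 h and measured by GC-MS after extraction at pH 11 against an internal standard, samples in duplicate. AUC po/iv came from n = 4 per route. Half-life was read graphically from the oral elimination phase.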

D(2) dopamine receptor [29] = target: T3, D(2) dopamine receptor; experiment: Binding affinity against dopamine receptor D2 in homogenated rat brain tissue, using by ([3H]N00437) as radioligand; type: tissue-based
Procedure, shortened: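 Striata from male Wistar rats were washed in Tris (pH 7.5) containing EDTA, KCl and CaCl2. Tissue (1.25 mg original) was incubated with 0.2 nM [3H]-N-0437 (final) for 90 min at 25 °C, then filtered and counted by scintillation. Nonspecific binding was defined with 1 μM 6,7-ADTN. IC50 was read from a hand-fitted sigmoid curve, in triplicate.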

[30] = target: T2, Dopamine receptor (Rattus norvegicus); experiment: Effective dose for half-maximal decrease in the accumulation of DOPA in reserpinized rat brain hemispheral area by sc administration; Partial response at the highest dose tested; type: functional, organism-based; procedure, shortened: as §1
Rattus norvegicus [31] = organism: Rattus norvegicus; experiment: DA agonist induced behavior was charecterised by increased locomotion, sniffing and licking.++ indicates high intensity of behavioral effect; type: functional, organism-based; procedure, shortened: as §2
Rattus norvegicus [32] = experiment: post-synaptic agonistic effects by increase in locomotor activity at the dose of 50 umol/kg, sc in reserpinized rat; type: functional
[33] = Area under curve ratio was determined (po/iv); type: functional; procedure, shortened: as §3
[34] = target: T2, Dopamine receptor (Rattus norvegicus); experiment: Effective dose for half-maximal decrease in the accumulation of DOPA in reserpinized rat brain limbic area by po administration; partial response at the highest dose tested; type: functional, organism-based; procedure, shortened: as §1
[35] = target: T2, Dopamine receptor (Rattus norvegicus); experiment: Effective dose for half-maximal decrease in the accumulation of DOPA in reserpinized rat brain striatal area by po administration; partial response at the highest dose tested; type: functional, organism-based; procedure, shortened: as §1
Rattus norvegicus [36] = organism: Rattus norvegicus; experiment: DA agonist induced behavior was charecterised by increased locomotion, sniffing and licking.+ indicates low intensity of behavioral effect; type: functional, organism-based; procedure, shortened: as §2

| Compound | ED50 [2] | ED50 (Rattus norvegicus [3]) | ED50 [4] | ED50 (Rattus norvegicus [5]) | ED50 [6] | Ki [7] | ED50 [8] | ED50 [9] | ED50 [10] | ED50 [11] | ED50 [12] | ED50 [13] | Ki (D(2) dopamine receptor [14]) | ED50 [17] | ED50 [18] | ED50 [19] | ED50 [20] | ED50 [21] | Counts/30 (Rattus norvegicus [24]) | half-life [28] | other results |
| --- | --- | --- | --- | --- | --- | --- | --- | --- | --- | --- | --- | --- | --- | --- | --- | --- | --- | --- | --- | --- | --- |
| CCCN(CCC)C1CCc2c(cccc2OC)C1 (stereo unspecified) | 0.3 µmol/kg | inactive | 0.4 µmol/kg | inactive | 0.5 µmol/kg | 440 nM | 0.2 µmol/kg | 0.01 µmol/kg | 0.2 µmol/kg | 0.02 µmol/kg | 0.3 µmol/kg | inactive | 100 nM |  |  |  |  |  |  |  | ED50 (Rattus norvegicus [1]): inactive |
| CCCN(CCC)C1CCc2ccc(OC)cc2C1 (stereo unspecified) |  | inactive |  |  |  |  |  |  |  |  |  | inactive |  | Weak activity | Weak activity |  |  |  |  |  | ED50 (Rattus norvegicus [15]): Weak activity; ED50 (Rattus norvegicus [16]): Weak activity |
| CCCNC1CCc2cccc(OS(=O)(=O)C(F)(F)F)c2C1 (stereo unspecified) |  |  |  |  |  | 3.8 nM |  |  |  |  |  |  | 1360 nM | Weak activity | Weak activity | 0.8 µmol/kg | 1.1 µmol/kg | 1.2 µmol/kg | 120 min |  | ED50 [22]: Weak activity; Behavioral syndrome (Rattus norvegicus [23]): Active |
| CCCN(CCC)C1CCc2c(cccc2OS(=O)(=O)C(F)(F)F)C1 (stereo unspecified) | 5.4 µmol/kg |  | 3 µmol/kg | inactive |  | 160 nM | 6.2 µmol/kg | 0.4 µmol/kg | 7.9 µmol/kg | 0.5 µmol/kg |  |  | 64 nM |  |  |  |  |  |  | 1.5 h | ED50 (Rattus norvegicus [25]): Weak activity; ED50 (Rattus norvegicus [26]): Weak activity; ED50 (Rattus norvegicus [27]): Weak activity; Ki (D(2) dopamine receptor [29]): 28 nM; ED50 [30]: Weak activity; Behavioral observation (Rattus norvegicus [31]): Active; Counts/30 min (Rattus norvegicus [32]): 170; Ratio [33]: 8.5 |
| CCCN(CCC)C1CCc2cccc(OS(=O)(=O)C(F)(F)F)c2C1 (stereo unspecified) | 1.2 µmol/kg |  | 1.2 µmol/kg |  | 1.5 µmol/kg | 9.6 nM |  |  |  |  | 30 µmol/kg | inactive | 670 nM | Weak activity | Weak activity | 15 µmol/kg | 10 µmol/kg | 5.9 µmol/kg | 110 min | 1.5 h | ED50 [34]: Weak activity; ED50 [35]: Weak activity; Behavioral syndrome (Rattus norvegicus [36]): Partially active; Ratio [33]: 11.2 |
